# According to ChEMBL document CHEMBL3259775, “Towards the development of 5-HT₇ ligands combining serotonin-like and arylpiperazine moieties” (Eur J Med Chem, 2014):
# Biological target: T1, 5-hydroxytryptamine receptor 7 (Homo sapiens, UniProt P34969)
# Experiment: Displacement of [3H]5-HT from human 5-HT7 receptor expressed in HEK293 cells at 10^-5 mol/L after 30 mins by microbeta counting analysis
# Type: cell-based
# How it was run: (§1)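 Membranes incubated 30 min at 25 °C with 5 nmol/L [3H]5-HT in 50 mM Tris-HCl pH 7.4 containing pargyline, CaCl2 and ascorbic acid, with the test compound at a single fixed concentration. Non-specific binding with 100 µM cold 5-HT; separation by filtration; result reported as % displacement.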
# T1 sequence (P34969 whole entry): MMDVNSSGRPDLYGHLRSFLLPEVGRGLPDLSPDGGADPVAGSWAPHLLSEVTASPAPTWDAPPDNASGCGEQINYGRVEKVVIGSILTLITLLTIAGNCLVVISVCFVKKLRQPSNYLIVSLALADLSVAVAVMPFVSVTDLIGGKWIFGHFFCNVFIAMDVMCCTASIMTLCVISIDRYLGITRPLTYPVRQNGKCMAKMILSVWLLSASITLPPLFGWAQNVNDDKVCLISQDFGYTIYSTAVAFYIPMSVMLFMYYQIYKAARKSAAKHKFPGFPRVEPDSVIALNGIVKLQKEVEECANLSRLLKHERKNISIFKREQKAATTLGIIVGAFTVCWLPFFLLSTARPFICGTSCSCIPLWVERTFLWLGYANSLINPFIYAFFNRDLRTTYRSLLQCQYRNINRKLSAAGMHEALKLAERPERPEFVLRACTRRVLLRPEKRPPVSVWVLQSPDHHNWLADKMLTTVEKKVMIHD
row,Structure (SMILES),inhibition
1,Oc1ccc2[nH]cc(CCN3CCN(c4cccc(-c5ccccc5)c4)CC3)c2c1,88%
2,Oc1cccc(OCCN2CCN(c3ccccc3)CC2)c1,42%
3,CN(CCCCCCN1CCN(c2ccnc3cc(Cl)ccc23)CC1)c1cccc(O)c1,74%

# Results, then the compound that gave them:
row,inhibition,Structure (SMILES)
1,82%,CN(CCN1CCN(Cc2ccccc2)CC1)c1cccc(O)c1
2,85%,CN(CCN1CCN(c2ccccc2)CC1)c1cccc(N)c1

# Biological target: T1, 5-hydroxytryptamine receptor 7
# Experiment: Displacement of [3H]5-HT from human 5-HT7 receptor expressed in HEK293 cells at 10^-6 mol/L after 30 mins by microbeta counting analysis
# Type: cell-based
# How it was run: as §1
row,Structure (SMILES),inhibition
1,Oc1ccc2[nH]cc(CCN3CCN(c4cccc(-c5ccccc5)c4)CC3)c2c1,42%
2,Oc1cccc(OCCN2CCN(c3ccccc3)CC2)c1,21%
3,CN(CCCCCCN1CCN(c2ccnc3cc(Cl)ccc23)CC1)c1cccc(O)c1,28%

# The next lines start with the values.
row,inhibition,Structure (SMILES)
1,42%,CN(CCN1CCN(Cc2ccccc2)CC1)c1cccc(O)c1
2,40%,CN(CCN1CCN(c2ccccc2)CC1)c1cccc(N)c1

# Biological target: T1, 5-hydroxytryptamine receptor 7
# Experiment: Displacement of [3H]5-HT from human 5-HT7 receptor expressed in HEK293 cells after 30 mins by microbeta counting analysis
# Type: cell-based
row,Structure (SMILES),Ki
1,CN(CCCN1CCN(c2cccc3ccccc23)CC1)c1cccc(O)c1,2.9 nM
2,CN(CCCCCCN1CCC(c2ccccc2)CC1)c1cccc(O)c1,226 nM
3,CN(CCCCCCN1CCN(c2cccc(C(F)(F)F)c2)CC1)c1cccc(O)c1,95.6 nM
4,CCc1[nH]c2ccc(O)cc2c1CCN1CCN(c2cccc3ccccc23)CC1,6.6 nM
5,CN(CCCCCCN1CCN(c2cccc3ccccc23)CC1)c1cccc(O)c1,39.4 nM
6,Oc1cccc(CCCCN2CCN(c3ccccc3)CC2)c1,3.1 nM
7,O=S(=O)(c1ccccc1)N(CCCN1CCN(c2ccccc2)CC1)c1cccc(O)c1,12.1 nM
8,Oc1cccc(CCCN2CCN(c3ccccc3)CC2)c1,40 nM
9,Cc1[nH]c2ccc(O)cc2c1CCN1CCN(c2cccc3ccccc23)CC1,12.8 nM
10,CN(CCCN1CCC(c2ccccc2)(c2ccccc2)CC1)c1cccc(O)c1,242 nM
11,CCN(CCCCCCN1CCN(c2ccccc2)CC1)c1cccc(O)c1,191 nM
12,Oc1cccc(N(CCCN2CCN(c3ccccc3)CC2)Cc2ccccc2)c1,92.5 nM
13,CN(CCCN1CCC(N(c2ccccc2)c2ccccc2)CC1)c1cccc(O)c1,310 nM
14,Oc1cccc(N(CCCCCCN2CCN(c3ccccc3)CC2)Cc2ccccc2)c1,138 nM
15,Oc1cccc(N(CCCN2CCN(c3ccccc3)CC2)c2ccccc2)c1,90.1 nM
16,CN(CCCN1CCN(c2ccc3ccccc3c2)CC1)c1cccc(O)c1,434 nM
17,CCCN(CCCN1CCN(c2ccccc2)CC1)c1cccc(O)c1,20.8 nM
18,Oc1cccc2c1CC(N1CCN(c3ccccc3)CC1)CC2 (racemic),81.4 nM

# Further lines, results first:
row,Ki,Structure (SMILES)
1,12 nM,CN(CCCCCCN1CCN(c2ccccc2)CC1)c1cccc(O)c1
2,39.6 nM,CN(CCCN1CCN(c2ccccc2)CC1)c1cccc(NS(C)(=O)=O)c1
3,16.7 nM,CN(CCCCCN1CCN(c2ccccc2)CC1)c1cccc(O)c1
4,57 nM,CN(CCN1CCN(c2ccccc2)CC1)c1cccc(NS(C)(=O)=O)c1
5,112 nM,CN(CCCN1CCN(c2ccccc2)CC1)c1cccc(F)c1
6,63.3 nM,NC(=O)c1cccc(NCCCN2CCN(c3ccccc3)CC2)c1
7,161 nM,CN(CCN1CCN(c2ccccc2)CC1)c1cccc(O)c1
8,332 nM,CN(CCN1CCN(c2ccccc2)CC1)c1cccc([N+](=O)[O-])c1
9,161 nM,CC(=O)Nc1cccc(N(C)CCCN2CCN(c3ccccc3)CC2)c1
10,10.1 nM,Oc1cccc(NCCCN2CCN(c3ccccc3)CC2)c1
11,77.9 nM,COC(=O)c1cccc(NCCCN2CCN(c3ccccc3)CC2)c1
12,252 nM,Oc1cccc(NCCN2CCN(c3ccccc3)CC2)c1
13,84.8 nM,Cc1cccc(N(C)CCCN2CCN(c3ccccc3)CC2)c1
14,161 nM,CN(CCCN1CCN(c2ccccc2)CC1)c1cccc(Br)c1
15,13.2 nM,O=Cc1cccc(NCCCN2CCN(c3ccccc3)CC2)c1
16,179 nM,CN(CCCN1CCN(c2ccccc2)CC1)c1cccc(Cl)c1
17,109 nM,OCc1cccc(NCCCN2CCN(c3ccccc3)CC2)c1

# Biological target: T1, 5-hydroxytryptamine receptor 7
# Experiment: Antagonist activity at human 5-HT7 receptor expressed in CHO cells assessed as residual 5-HT-stimulated cAMP accumulation at 1 uM relative to control
row,% serotonin response,Structure (SMILES)
1,56%,CN(CCCCCCN1CCN(c2ccccc2)CC1)c1cccc(O)c1
2,69%,CN(CCCCCN1CCN(c2ccccc2)CC1)c1cccc(O)c1
3,48%,CN(CCN1CCN(c2ccccc2)CC1)c1cccc(NS(C)(=O)=O)c1
